ChEMBL document CHEMBL2375242, “Synthesis of (S)-FTY720 vinylphosphonate analogues and evaluation of their potential as sphingosine kinase 1 inhibitors and activators” (Bioorg Med Chem, 2013)
Calls of active or inactive are those of the source. The calls are words filed in the database; no cut-off is given here.

What was measured:
Sphingosine kinase 1 [1] = target: T1, Sphingosine kinase 1 (Homo sapiens, UniProt Q9NYA1); assay: Activation of recombinant GFP-tagged SK1 (unknown origin) expressed in HEK293 cells using sphingosine as substrate above 50 uM after 30 mins by Cerenkov counting analysis; type: cell-based
T1 sequence (Q9NYA1 whole entry): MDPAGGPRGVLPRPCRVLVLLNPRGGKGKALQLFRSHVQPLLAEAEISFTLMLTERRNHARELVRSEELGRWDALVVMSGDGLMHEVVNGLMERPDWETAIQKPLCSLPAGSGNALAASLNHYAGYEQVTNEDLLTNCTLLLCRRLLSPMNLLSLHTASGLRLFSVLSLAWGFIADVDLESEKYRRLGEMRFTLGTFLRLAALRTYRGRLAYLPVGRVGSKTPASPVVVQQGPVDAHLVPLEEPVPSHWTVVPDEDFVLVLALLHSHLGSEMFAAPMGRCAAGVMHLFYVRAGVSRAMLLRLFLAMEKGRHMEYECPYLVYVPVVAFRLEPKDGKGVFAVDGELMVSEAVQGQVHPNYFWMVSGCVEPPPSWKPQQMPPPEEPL
Method in brief: (§1)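 Lysate of HEK 293 cells stably overexpressing GFP-SK1 (30 μg protein) was incubated for 30 min at 30 °C with 3 μM sphingosine (Km) in Triton X-100 and 250 μM [γ-32P]ATP in 10 mM MgCl2, at pH 7.4 Tris buffer with phosphatase and protease inhibitors. Compounds were in DMSO; the control was 5% DMSO. [32P]-S1P was extracted into 1-butanol/KCl and measured by Cerenkov counting. Activity is % of the sphingosine-alone control, n = 3, mean ± S.E.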

Sphingosine kinase 1 [2] = target: T1, Sphingosine kinase 1; assay: Activation of recombinant GFP-tagged SK1 (unknown origin) expressed in HEK293 cells using sphingosine as substrate after 30 mins by Cerenkov counting analysis; type: cell-based
Method in brief: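 Enzyme source: lysates (30 μg) of HEK 293 cells stably overexpressing GFP-SK1, cultured in DMEM/10% FCS with geneticin. Reaction run 30 min at 30 °C with 3 μM sphingosine in Triton X-100 (0.063% final) and 250 μM [γ-32P]ATP in 10 mM MgCl2, pH 7.4 Tris buffer. Compound added in DMSO; control is 5% DMSO, set as 100% activity. [32P]-S1P is extracted into butanol and read by Cerenkov counting. EC50 from concentration-response, n = 3.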

Sphingosine kinase 1 [3] = target: T1, Sphingosine kinase 1; assay: Activation of recombinant GFP-tagged SK1 (unknown origin) expressed in HEK293 cells using sphingosine as substrate at 50 uM after 30 mins by Cerenkov counting analysis relative to control; type: cell-based; method in brief: as §1
Sphingosine kinase 1 [4] = target: T1, Sphingosine kinase 1; assay: Activity at recombinant GFP-tagged SK1 (unknown origin) expressed in HEK293 cells at 50 uM after 30 mins by Cerenkov counting analysis; type: cell-based
Sphingosine kinase 1 [5] = target: T1, Sphingosine kinase 1; assay: Inhibition of recombinant GFP-tagged SK1 (unknown origin) expressed in HEK293 cells using sphingosine as substrate at 50 uM after 30 mins by Cerenkov counting analysis relative to control; type: cell-based; method in brief: as §1
Sphingosine kinase 1 [6] = target: T1, Sphingosine kinase 1; assay: Competitive inhibition of SK1 (unknown origin) in presence of ATP
Sphingosine kinase 1 [7] = target: T1, Sphingosine kinase 1; assay: Uncompetitive inhibition of SK1 (unknown origin) in presence of ATP
Sphingosine kinase 1 [8] = target: T1, Sphingosine kinase 1; assay: Uncompetitive inhibition of recombinant SK1 (unknown origin) expressed in HEK293 cells after 15 to 20 mins by Cornish-Bowden plot analysis in presence of sphingosine; type: cell-based
Sphingosine kinase 1 [9] = target: T1, Sphingosine kinase 1; assay: Inhibition of recombinant GFP-tagged SK1 (unknown origin) expressed in HEK293 cells using sphingosine as substrate at 50 uM after 30 mins by Cerenkov counting analysis relative to control

Compound	EC50 (Sphingosine kinase 1 [2])	Activity (Sphingosine kinase 1 [3])	Activity (Sphingosine kinase 1 [4])	inhibition (Sphingosine kinase 1 [5])	further results
CCCCCCCCc1ccc(CC[C@](/C=C/P(=O)(O)O)(CO)N=[N+]=[N-])cc1	8.3 µM	30%	inactive	–	Activity (Sphingosine kinase 1 [1]): inactive
CCCCCCCCc1ccc(CC[C@](N)(/C=C/C(=O)O)CO)cc1	–	–	inactive	inactive	–
CCCCCCCCc1ccc(CC[C@]2(N)CCC(=O)OC2)cc1	–	–	inactive	35%	–
CCCCCCCCc1ccc(CC[C@](/C=C/P(=O)(O)O)(CF)N=[N+]=[N-])cc1	5.7 µM	30%	inactive	–	–
CCCCCCCCc1ccc(CC[C@](N)(/C=C/P(=O)(O)O)CO)cc1	–	–	–	–	Kic (Sphingosine kinase 1 [6]): 10 µM; Kiuc (Sphingosine kinase 1 [7]): 65 µM; Kiuc (Sphingosine kinase 1 [8]): 14.5 µM; inhibition (Sphingosine kinase 1 [9]): 62.7%
CCCCCCCCc1ccc(CC[C@](N)(/C=C/P(=O)(O)O)CF)cc1	–	–	inactive	20%	–
